These results are taken from ChEMBL document CHEMBL3351225, “Design, synthesis, and structure-activity and structure-pharmacokinetic relationship studies of novel [6,6,5] tricyclic fused oxazolidinones leading to the discovery of a potent, selective, and orally bioavailable FXa inhibitor” (J Med Chem, 2014).

Some results are limits rather than exact numbers.

Data set [1] is described as follows: AUC (0 to infinity) in Sprague-Dawley rat at 3 mg/kg, iv. The class given is ADME, organism-based. As to conditions: plasma. Further details: time infinity, dose 3 mg/kg, route intravenous. In outline: (§1)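 Male Sprague-Dawley rats, 200−220 g, four per group. Vehicle was 5% DMSO + 5% Tween-80 in 90% saline. The reference drug was given in 10% DMSO + 10% Tween-80 + 80% PEG400 (40% solution in saline). Serial retrobulbar vein samples were quantified by LC-MS. Parameters came from noncompartmental analysis of mean plasma concentrations.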

Data set [2] is described as follows: Volume of distribution at steady state in Sprague-Dawley rat at 3 mg/kg, iv. As to conditions: in vivo, read-out: Vdss. Also noted: dose 3 mg/kg, route intravenous. The class given is ADME, organism-based. A digest of the protocol:
as §1

The nature of data set [3]: Elimination half life in Sprague-Dawley rat at 10 mg/kg, po. It counts as ADME, organism-based. Also noted: dose 10 mg/kg, route oral. The note with it: in vivo, read-out: beta t1/2 (converted). In outline:
as §1

The nature of data set [4]: Cmax in Sprague-Dawley rat at 10 mg/kg, po. It counts as ADME, organism-based. Further details: dose 10 mg/kg, route oral. As to conditions: in vivo. In outline:
as §1

Another data set has as its target Prothrombin (Homo sapiens, UniProt P00734). The data set can be described thus: Inhibition of human factor 2a using L-pyro-Glu-Pro-ArgpNA, S-2366 chromogenic substrate. A digest of the protocol: (§2)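 Human enzyme and inhibitor were premixed and preincubated, then the chromogenic substrate was added. Substrate levels: 300 μM S-2765 (FXa, trypsin); 200 μM S-2366 (FIIa); 2 mM S-2366 (FVIIa, FXIa). pNA release was monitored continuously at 405 nm for 20 min at 37 °C. IC50 was obtained by nonlinear regression.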

For another data set, the target named is T1, Coagulation factor VII (Homo sapiens, UniProt P08709).
T1 sequence (P08709 whole entry): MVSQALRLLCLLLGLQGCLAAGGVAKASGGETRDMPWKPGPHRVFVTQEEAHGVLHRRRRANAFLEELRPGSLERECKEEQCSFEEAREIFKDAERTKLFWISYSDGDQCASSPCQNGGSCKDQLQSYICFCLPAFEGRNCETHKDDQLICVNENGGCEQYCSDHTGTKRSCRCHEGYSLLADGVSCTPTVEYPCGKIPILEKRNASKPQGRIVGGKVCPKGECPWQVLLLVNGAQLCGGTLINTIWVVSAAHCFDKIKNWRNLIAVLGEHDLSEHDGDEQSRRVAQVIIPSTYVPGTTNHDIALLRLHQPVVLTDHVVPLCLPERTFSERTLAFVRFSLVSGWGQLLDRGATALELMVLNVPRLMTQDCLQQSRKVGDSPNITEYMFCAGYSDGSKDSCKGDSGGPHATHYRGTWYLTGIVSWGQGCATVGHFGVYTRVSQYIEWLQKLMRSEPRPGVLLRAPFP
The data set can be described thus: Inhibition of human factor 7a using S-2366 chromogenic substrate. A digest of the protocol: as §2

The next data set concerns the target Coagulation factor IX (Homo sapiens, UniProt P00740). Kind of data set: Inhibition of human factor 9a using CH3SO2-(D)CHG Gly-Arg-pNA, Biophen-CS51 chromogenic substrate.
Data set [5] is described as follows: Oral bioavailability in Sprague-Dawley rat at 10 mg/kg. As to conditions: in vivo. The class given is ADME, organism-based. A digest of the protocol: as §1
Another data set has as its target Coagulation factor X (Homo sapiens, UniProt P00742). Kind of data set: Inhibition of human factor 10a using N-Z-D-Arg-Gly-Arg-pNA, S-2765 chromogenic substrate.
Another data set has as its target Coagulation factor XI (Homo sapiens, UniProt P03951). The data set can be described thus: Inhibition of human factor 11a using S-2366 chromogenic substrate. In outline:
as §2

For data set [6], the system named is Plasma. The data set can be described thus: Anticoagulant activity in citrated rabbit plasma assessed as drug concentration required to double plasma clotting time preincubated for 10 mins at 37 degC by coagulometry. It counts as functional, Oryctolagus cuniculus. A digest of the protocol:
(§3)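 Test compound or DMSO added to citrated rabbit plasma (3.8% sodium citrate, 10:90 v/v) and preincubated 10 min at 37 °C. PT and aPTT clotting times measured on a coagulometer with commercial kits. Activity expressed as the concentration needed to double plasma clotting time (CT2, μM).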

The test system of data set [7] is Plasma. Kind of data set: Anticoagulant activity in citrated rabbit plasma assessed as activated partial thromboplastin time preincubated for 10 mins at 37 degC by coagulometry. The class given is functional, Oryctolagus cuniculus. A digest of the protocol: as §3
Data set [8] can be described thus: AUC (0 to infinity) in Sprague-Dawley rat at 10 mg/kg, po. Further details: time infinity, dose 10 mg/kg, route oral. It counts as ADME, organism-based. As to conditions: plasma. In outline:
as §1

The nature of data set [9]: Elimination half life in Sprague-Dawley rat at 3 mg/kg, iv. It counts as ADME, organism-based. Further details: dose 3 mg/kg, route intravenous. As to conditions: in vivo, read-out: beta t1/2 (converted). In outline: as §1
The nature of data set [10]: Plasma clearance in Sprague-Dawley rat at 3 mg/kg, iv. It counts as ADME, organism-based. Also noted: dose 3 mg/kg, route intravenous. A digest of the protocol: as §1
For a further data set, the target named is Trypsin (Homo sapiens, UniProt P07477+P07478+P35030). Kind of data set: Inhibition of human trypsin using N-Z-D-Arg-Gly-Arg-pNA, S-2765 chromogenic substrate. It counts as protein assay. A digest of the protocol: as §2
Data set [11] in a line: Tmax in Sprague-Dawley rat at 10 mg/kg, po. It counts as ADME, organism-based. Also noted: dose 10 mg/kg, route oral. The note with it: in vivo. In outline: as §1
A short description of data set [12]: AUC (0 to infinity) in Sprague-Dawley rat at 9 mg/kg, po. Further details: time infinity, dose 9 mg/kg, route oral. As to conditions: plasma. The class given is ADME, organism-based. In outline: as §1
Data set [13] can be described thus: Oral bioavailability in Sprague-Dawley rat at 9 mg/kg. It counts as ADME, organism-based. The note with it: in vivo. A digest of the protocol: as §1
Data set [14] is described as follows: Plasma clearance in Sprague-Dawley rat at 4.5 mg/kg, iv. It counts as ADME, organism-based. Also noted: dose 4.5 mg/kg, route intravenous. A digest of the protocol: as §1
Data set [15] in a line: AUC (0 to infinity) in Sprague-Dawley rat at 4.5 mg/kg, iv. The note with it: plasma. Further details: time infinity, dose 4.5 mg/kg, route intravenous. The class given is ADME, organism-based. In outline: as §1
Data set [16] can be described thus: Elimination half life in Sprague-Dawley rat at 9 mg/kg, po. It counts as ADME, organism-based. Further details: dose 9 mg/kg, route oral. As to conditions: in vivo, read-out: beta t1/2 (converted). A digest of the protocol:
as §1

Data set [17] is described as follows: Elimination half life in Sprague-Dawley rat at 4.5 mg/kg, iv. The class given is ADME, organism-based. Further details: dose 4.5 mg/kg, route intravenous. The note with it: in vivo, read-out: beta t1/2 (converted). A digest of the protocol: as §1
Data set [18] is described as follows: Tmax in Sprague-Dawley rat at 9 mg/kg, po. The class given is ADME, organism-based. Also noted: dose 9 mg/kg, route oral. The note with it: in vivo. A digest of the protocol:
as §1

Data set [19] can be described thus: Cmax in Sprague-Dawley rat at 9 mg/kg, po. It counts as ADME, organism-based. Also noted: dose 9 mg/kg, route oral. The note with it: in vivo. In outline:
as §1

The nature of data set [20]: Volume of distribution at steady state in Sprague-Dawley rat at 4.5 mg/kg, iv. It counts as ADME, organism-based. Further details: dose 4.5 mg/kg, route intravenous. As to conditions: in vivo, read-out: Vdss. A digest of the protocol: as §1

Sequence of Coagulation factor X (P00742 41-179 limits assumed): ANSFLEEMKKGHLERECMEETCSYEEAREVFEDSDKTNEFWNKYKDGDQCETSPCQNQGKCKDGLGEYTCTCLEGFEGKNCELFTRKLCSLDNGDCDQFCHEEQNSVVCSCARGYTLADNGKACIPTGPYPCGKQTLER
Sequence of Coagulation factor X (P00742 235-488 limits assumed): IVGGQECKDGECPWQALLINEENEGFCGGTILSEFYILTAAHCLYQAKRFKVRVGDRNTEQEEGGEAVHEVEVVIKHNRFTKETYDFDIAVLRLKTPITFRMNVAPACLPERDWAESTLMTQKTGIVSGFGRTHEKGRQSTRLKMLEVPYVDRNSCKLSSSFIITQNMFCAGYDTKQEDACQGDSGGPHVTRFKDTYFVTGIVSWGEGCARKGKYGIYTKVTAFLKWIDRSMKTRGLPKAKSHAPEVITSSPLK
Sequence of Coagulation factor IX (P00740 47-191 limits assumed): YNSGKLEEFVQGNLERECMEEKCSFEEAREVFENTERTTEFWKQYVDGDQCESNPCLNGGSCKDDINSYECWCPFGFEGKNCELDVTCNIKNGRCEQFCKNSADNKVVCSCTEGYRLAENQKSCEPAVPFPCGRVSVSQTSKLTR
Sequence of Coagulation factor IX (P00740 227-461 limits assumed): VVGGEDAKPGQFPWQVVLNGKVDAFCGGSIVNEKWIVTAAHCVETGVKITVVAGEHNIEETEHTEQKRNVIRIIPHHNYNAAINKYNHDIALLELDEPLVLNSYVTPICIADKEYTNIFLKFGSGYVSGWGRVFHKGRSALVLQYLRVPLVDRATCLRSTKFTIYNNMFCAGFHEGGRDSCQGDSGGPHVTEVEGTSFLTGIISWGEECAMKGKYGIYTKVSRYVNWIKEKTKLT
Sequence of Coagulation factor XI (P03951 19-387 limits assumed): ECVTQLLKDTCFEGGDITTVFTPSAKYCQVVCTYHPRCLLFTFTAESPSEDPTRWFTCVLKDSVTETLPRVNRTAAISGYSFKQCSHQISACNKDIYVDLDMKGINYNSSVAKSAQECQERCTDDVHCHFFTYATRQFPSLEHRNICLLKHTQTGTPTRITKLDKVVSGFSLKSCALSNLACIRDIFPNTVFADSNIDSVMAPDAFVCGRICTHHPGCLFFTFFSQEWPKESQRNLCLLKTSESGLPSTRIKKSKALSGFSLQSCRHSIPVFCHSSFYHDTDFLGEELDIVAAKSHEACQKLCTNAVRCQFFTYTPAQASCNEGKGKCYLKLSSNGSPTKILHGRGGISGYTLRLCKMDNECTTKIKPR
Sequence of Coagulation factor XI (P03951 388-625 limits assumed): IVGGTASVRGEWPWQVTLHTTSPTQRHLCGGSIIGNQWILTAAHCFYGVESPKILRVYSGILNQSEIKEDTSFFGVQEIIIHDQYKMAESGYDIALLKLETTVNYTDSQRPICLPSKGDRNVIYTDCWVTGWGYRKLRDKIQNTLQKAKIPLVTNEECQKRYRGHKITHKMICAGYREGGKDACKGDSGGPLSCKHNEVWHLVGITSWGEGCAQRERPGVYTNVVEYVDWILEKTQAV

Consider `O=C(NC[C@@H]1OC(=O)N2c3ccc(N4CCOCC4=O)cc3SC[C@@H]12)c1ccc(Cl)s1`, for which the AUC(0-inf) was 5700 ng·h/mL in data set [1] and 1480 ng·h/mL in data set [8]. The Vd in [2] came out at 0.574 L/kg. Moreover, the values for the half-life in [3] and in data set [9] were 3.15 h and 0.89 h, respectively. In addition, in data set [4], the Cmax came to 167 ng/mL. Moreover, the IC50 is greater than 100000 nM on Prothrombin; greater than 100000 nM against Coagulation factor VII; greater than 100000 nM against Coagulation factor IX; 2.51 nM on Coagulation factor X; greater than 100000 nM against Coagulation factor XI; greater than 100000 nM at Trypsin. This molecule also yielded a bioavailability in data set [5] of 7.4%. Also, the Activity with Plasma [6] was found to be 0.58 µM. Besides, the 2aPTT in the data set on Plasma [7] came out at 0.33 µM. In data set [10], this molecule had a clearance of 8.82 mL/min/kg. For the same molecule, the Tmax in data set [11] came out at 4 h.

On to `O=C(NC[C@@H]1OC(=O)N2c3ccc(N4CCCCC4=O)cc3OC[C@@H]12)c1ccc(Cl)s1`, for which the AUC(0-inf) in data set [12] amounted to 28500 ng·h/mL; in data set [15] it was 33600 ng·h/mL. The molecule further had a bioavailability in data set [13] of 42%. In [14], this molecule gave a clearance of 2.28 mL/min/kg. Further, the Activity in the data set with Plasma [6] stood at 0.42 µM. Also, the 2aPTT in the data set on Plasma [7] was 1.63 µM.

With `NS(=O)(=O)c1ccccc1-c1ccc2c(c1)OC[C@H]1[C@H](CNC(=O)c3ccc(Cl)s3)OC(=O)N21`, the AUC(0-inf) in data set [1] is 12200 ng·h/mL; in data set [8], 12300 ng·h/mL. The Vd in data set [2] is 0.35 L/kg. Moreover, the half-life in [3] is 1.65 h; in [9] it was 1.38 h. In addition, in [4], the highest concentration (Cmax) came to 3630 ng/mL. The molecule further showed a bioavailability in [5] of 29%. Also, on Coagulation factor X, inhibition was half-maximal at 60.6 nM (IC50). Also, in the data set on Plasma [6], the Activity is 4.58 µM. The 2aPTT with Plasma [7] worked out at 4.86 µM. Further, the clearance in data set [10] is 4.22 mL/min/kg. Moreover, the Tmax in data set [11] was found to be 1 h.

As for `CS(=O)(=O)c1ccccc1-c1ccc2c(c1)OC[C@H]1[C@H](CNC(=O)c3ccc(Cl)s3)OC(=O)N21`, the half-life in [16] was 1.43 h; in data set [17], 0.88 h. Moreover, the total exposure AUC(0-inf) in data set [12] stood at 24500 ng·h/mL; in data set [15], 43900 ng·h/mL. The molecule further had an IC50 at Coagulation factor X of 37.6 nM. In data set [18], the time to peak (Tmax) was determined as 1 h. In data set [13], this molecule showed a bioavailability of 27.3%. Moreover, the clearance in [14] was 1.72 mL/min/kg. In addition, in the data set on Plasma [6], the Activity was 5.88 µM. In addition, the 2aPTT in the data set on Plasma [7] came out at 4.65 µM. In data set [19], this molecule displayed a Cmax of 6760 ng/mL. The Vd in data set [20] is 0.169 L/kg.

In general, AUC(0-inf) refers to the area under the concentration-time curve extrapolated to infinity. A high value points to more exposure. As a reminder, the Cmax is the highest concentration seen after dosing. The term IC50 denotes the midpoint of a concentration-inhibition curve. A higher IC50 goes with weaker potency. The term bioavailability denotes the share of a dose that reaches the circulation, judged against a reference dose that is usually intravenous. A high value points to much systemic uptake. As usually defined, the clearance is the rate of elimination divided by the concentration. A low value points to inefficient removal. One may read the Tmax as the time at which the peak concentration occurs.
